Results published in publication PMC3662250 (Synlett : accounts and rapid communications in synthetic …, 2010).

Biological target: human ΔF508-CFTR (Homo sapiens, UniProt P13569, DEL508-508)
Experiment: ΔF508-CFTR corrector activity assay
Assay type: cell-based
Conditions: comparison with bithiazole 27 of earlier studies
In short: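 FRT cells expressing ΔF508-CFTR, with FRT-null cells as counter-screen. Cells were PBS-washed, then incubated 20 min with forskolin (20 µM) plus genistein (50 µM). Fluorescence (ex 500, em 535 nm) was read 2 s baseline, then 12 s after adding PBS with 137 mM Cl− replaced by I−. Initial slope was extrapolated from an exponential fit of the final 11.5 s. Controls were DMSO vehicle, a bithiazole corrector and CFTRinh-172 inhibition.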

Vmax compared with s-cis locked bithiazole 27: greater Vmax value
SMILES: Cc1cccc(Nc2ncnc3onc(-c4ccc(F)cc4)c23)c1C [Compound 7]
